According to ChEMBL document CHEMBL1147105, “In vitro and in vivo activities of PD 0305970 and PD 0326448, new bacterial gyrase/topoisomerase inhibitors with potent antibacterial activities versus multidrug-resistant gram-positive and fastidious organism groups” (2007):

Assays:
Hoylesella oralis = test: Antibacterial activity against Prevotella oralis; type: functional
Method in brief: (§1)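 Anaerobic broth microdilution MIC following CLSI guidelines, in supplemented Brucella broth. Run in an anaerobe chamber under 5% CO2, 5% H2 and 90% N2 at 35°C, and read after 48 h. Reported as MIC range, MIC50 and MIC90.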

Enterococcus faecium = test: Antibacterial activity against VanA-resistant Enterococcus faecium; type: functional
Method in brief: (§2)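 Broth microdilution MIC per CLSI guidelines, incubated at 35°C. Cation-adjusted Mueller-Hinton broth for nonfastidious organisms and staphylococci. Streptococci tested in the same broth with 3% lysed horse blood. Anaerobes tested in supplemented Brucella broth inside an anaerobe chamber (5% CO2, 5% H2, 90% N2), read after 48 h. Strains were mainly recent clinical isolates with confirmed identity.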

[1] = system: Bacteroides thetaiotaomicron; test: Antibacterial activity against Bacteroides thetaiotaomicron; type: functional; method in brief: as §1
[2] = system: Prevotella melaninogenica; test: Antibacterial activity against Prevotella melaninogenica; type: functional; method in brief: as §1
Bacteroides fragilis = test: Antibacterial activity against Bacteroides fragilis; type: functional; method in brief: as §1
[3] = system: Staphylococcus epidermidis; test: Antibacterial activity against oxacillin-resistant Staphylococcus epidermidis; type: functional; method in brief: as §2
Streptococcus pneumoniae [4] = test: Antibacterial activity against penicillin-intermediate resistant Streptococcus pneumoniae; type: functional; method in brief: as §2
Streptococcus agalactiae = test: Antibacterial activity against Streptococcus agalactiae; type: functional
Method in brief: (§3)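 Broth microdilution MIC following CLSI guidelines, in cation-adjusted Mueller-Hinton broth containing 3% lysed horse blood, incubated at 35°C. Clinical isolates with identity confirmed. Reported as MIC range, MIC50 and MIC90.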

Streptococcus mitis = test: Antibacterial activity against Streptococcus mitis; type: functional
Method in brief: (§4)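 Broth microdilution MIC following CLSI guidelines, in cation-adjusted Mueller-Hinton broth with 3% lysed horse blood. Plates incubated at 35°C. Clinical isolates and reference strains, with identity confirmed by standard microbiological methods.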

[5] = system: Enterococcus casseliflavus; test: Antibacterial activity against Enterococcus casseliflavus; type: functional
Streptococcus pyogenes = test: Antibacterial activity against Streptococcus pyogenes; type: functional; method in brief: as §4
Salmonella enteritidis = test: Antibacterial activity against Salmonella enterica serovar Enteritidis; type: functional, Salmonella enterica subsp. enterica serovar Enteritidis
Method in brief: (§5)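 Broth microdilution MIC following CLSI guidelines, in cation-adjusted Mueller-Hinton broth, incubated at 35°C. Recent clinical isolates and reference strains, with identity confirmed by automated and standard microbiological methods. Results reported as MIC range, MIC50 and MIC90.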

[6] = system: Fusobacterium necrophorum; test: Antibacterial activity against Fusobacterium necrophorum; type: functional; method in brief: as §1
Streptococcus salivarius = test: Antibacterial activity against Streptococcus salivarius; type: functional; method in brief: as §4
Staphylococcus aureus [7] = test: Antibacterial activity against oxacillin-susceptible Staphylococcus aureus; type: functional
Method in brief: (§6)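 MIC by CLSI broth microdilution for nonfastidious organisms, in cation-adjusted Mueller-Hinton broth incubated at 35°C.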

Corynebacterium sp. = test: Antibacterial activity against Corynebacterium sp.; type: functional; method in brief: as §3
Pseudomonas aeruginosa = test: Antibacterial activity against Pseudomonas aeruginosa; type: functional; method in brief: as §5
Actinomyces sp. = test: Antibacterial activity against Actinomyces sp.; type: functional
[8] = system: Staphylococcus epidermidis; test: Antibacterial activity against oxacillin-susceptible Staphylococcus epidermidis; type: functional; method in brief: as §6
Proteus mirabilis = test: Antibacterial activity against Proteus mirabilis; type: functional; method in brief: as §5
Alloiococcus otitis = test: Antibacterial activity against Alloiococcus otitidis; type: functional
Method in brief: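 MIC by broth microdilution following CLSI guidelines, in cation-adjusted Mueller-Hinton broth with 3% lysed horse blood. Incubated at 35°C and read after 48 h. Reported as MIC range, MIC50 and MIC90.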

Prevotella corporis = test: Antibacterial activity against Prevotella corporis; type: functional; method in brief: as §1
Moraxella catarrhalis = test: Antibacterial activity against beta-lactamase negative Moraxella catarrhalis; type: functional
Citrobacter koseri = test: Antibacterial activity against Citrobacter diversus; type: functional; method in brief: as §5
Morganella morganii = test: Antibacterial activity against Morganella morganii; type: functional; method in brief: as §5
Shigella dysenteriae = test: Antibacterial activity against Shigella dysenteriae; type: functional
Streptococcus pneumoniae [9] = test: Antibacterial activity against levofloxacin-resistant Streptococcus pneumoniae; type: functional; method in brief: as §2
Klebsiella pneumoniae [10] = test: Antibacterial activity against Klebsiella pneumoniae; type: functional; method in brief: as §5
Neisseria meningitidis = test: Antibacterial activity against Neisseria meningitidis; type: functional
Method in brief: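 MIC by broth microdilution in gonococcal broth, incubated at 35°C in 5% CO2. Reported as MIC range, MIC50 and MIC90.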

Prevotella buccae = test: Antibacterial activity against Prevotella buccae; type: functional; settings: Segatella buccae; method in brief: as §1
Staphylococcus aureus [11] = test: Antibacterial activity against oxacillin-resistant Staphylococcus aureus; type: functional; method in brief: as §2
[12] = system: Peptostreptococcus anaerobius; test: Antibacterial activity against Peptostreptococcus anaerobius; type: functional; method in brief: as §1
Klebsiella pneumoniae [13] = test: Antibacterial activity against beta-lactamase positive Klebsiella pneumoniae; type: functional; method in brief: as §6
Haemophilus influenzae = test: Antibacterial activity against beta-lactamase positive Haemophilus influenzae; type: functional
Method in brief: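 Broth microdilution MIC following CLSI guidelines, in Haemophilus test medium at 35°C.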

Fusobacterium sp. = test: Antibacterial activity against Fusobacterium sp.; type: functional; method in brief: as §1
Legionella pneumophila = test: Antibacterial activity against Legionella pneumophila; type: functional
Method in brief: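 Broth microdilution MIC per CLSI guidelines, run in buffered yeast extract α-ketoglutarate broth at 35°C and read after 48 h.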

Staphylococcus aureus [14] = test: Antibacterial activity against vancomycin-intermediate Staphylococcus aureus; type: functional; method in brief: as §2
Bacteroides ovatus = test: Antibacterial activity against Bacteroides ovatus; type: functional; method in brief: as §1
Klebsiella oxytoca = test: Antibacterial activity against Klebsiella oxytoca; type: functional; method in brief: as §5
Serratia marcescens = test: Antibacterial activity against Serratia marcescens; type: functional; method in brief: as §5
[15] = system: Staphylococcus haemolyticus; test: Antibacterial activity against Staphylococcus haemolyticus; type: functional; method in brief: as §3
Streptococcus pneumoniae [16] = test: Antibacterial activity against penicillin-susceptible Streptococcus pneumoniae; type: functional; method in brief: as §2
Listeria monocytogenes = test: Antibacterial activity against Listeria monocytogenes; type: functional; method in brief: as §3
Salmonella typhimurium = test: Antibacterial activity against Salmonella enterica serovar Typhimurium; type: functional, Salmonella enterica subsp. enterica serovar Typhimurium; method in brief: as §5
Clostridioides difficile = test: Antibacterial activity against Clostridium difficile; type: functional; method in brief: as §1
Acinetobacter sp. = test: Antibacterial activity against Acinetobacter sp.; type: functional; method in brief: as §5

C[C@H]1NCc2cc(-c3ccc4c(=O)c(C(=O)O)cn(C5CC5)c4c3OC(F)F)ccc21 [GARENOXACIN]
0.06 µg/mL: MIC50 (Staphylococcus aureus [7]) | MIC90 (Staphylococcus aureus [7]) | MIC [8] | MIC50 [15]
1 µg/mL: MIC90 (Hoylesella oralis) | MIC90 [2] | MIC90 (Prevotella corporis) | MIC50 (Streptococcus pneumoniae [9]) | MIC90 (Klebsiella pneumoniae [10]) | MIC90 (Prevotella buccae) | MIC50 (Klebsiella pneumoniae [13]) | MIC (Staphylococcus aureus [14]) | MIC50 (Serratia marcescens) | MIC90 (Clostridioides difficile)
8 µg/mL: MIC50 (Enterococcus faecium) | MIC90 (Serratia marcescens)
4 µg/mL: MIC90 [1] | MIC90 (Bacteroides ovatus) | MIC90 [15]
0.002 µg/mL: MIC50 (Legionella pneumophila)
16 µg/mL: MIC90 (Enterococcus faecium) | MIC90 (Proteus mirabilis) | MIC90 (Acinetobacter sp.)
32 µg/mL: MIC90 [3] | MIC90 (Morganella morganii)
> 64 µg/mL: MIC90 (Pseudomonas aeruginosa)
0.25 µg/mL: MIC50 (Hoylesella oralis) | MIC50 [2] | MIC50 (Streptococcus pneumoniae [4]) | MIC90 (Streptococcus pneumoniae [4]) | MIC90 (Streptococcus mitis) | MIC50 [5] | MIC90 (Streptococcus pyogenes) | MIC90 (Streptococcus salivarius) | MIC50 (Corynebacterium sp.) | MIC50 (Prevotella corporis) | MIC90 (Citrobacter koseri) | MIC50 (Klebsiella pneumoniae [10]) | MIC50 (Prevotella buccae) | MIC50 (Listeria monocytogenes)
0.125 µg/mL: MIC50 (Streptococcus agalactiae) | MIC90 (Streptococcus agalactiae) | MIC50 (Streptococcus mitis) | MIC50 (Streptococcus pyogenes) | MIC90 (Salmonella enteritidis) | MIC [6] | MIC50 (Streptococcus salivarius) | MIC (Actinomyces sp.) | MIC50 (Citrobacter koseri) | MIC90 (Shigella dysenteriae) | MIC (Fusobacterium sp.) | MIC50 (Klebsiella oxytoca) | MIC50 (Streptococcus pneumoniae [16]) | MIC90 (Streptococcus pneumoniae [16]) | MIC90 (Salmonella typhimurium) | MIC50 (Acinetobacter sp.)
0.008 µg/mL: MIC90 (Legionella pneumophila)
2 µg/mL: MIC50 [1] | MIC90 (Bacteroides fragilis) | MIC50 [3] | MIC50 (Pseudomonas aeruginosa) | MIC50 (Morganella morganii) | MIC90 (Streptococcus pneumoniae [9]) | MIC50 (Staphylococcus aureus [11]) | MIC90 (Staphylococcus aureus [11]) | MIC50 (Bacteroides ovatus) | MIC90 (Klebsiella oxytoca)
64 µg/mL: MIC90 (Corynebacterium sp.) | MIC90 (Klebsiella pneumoniae [13])
0.015 µg/mL: MIC [12] | MIC50 (Haemophilus influenzae)
0.004 µg/mL: MIC50 (Neisseria meningitidis) | MIC90 (Neisseria meningitidis)
0.5 µg/mL: MIC50 (Bacteroides fragilis) | MIC90 [5] | MIC50 (Proteus mirabilis) | MIC90 (Listeria monocytogenes) | MIC50 (Clostridioides difficile)
≤ 0.001 µg/mL: MIC50 (Alloiococcus otitis) | MIC90 (Alloiococcus otitis)
0.03 µg/mL: MIC50 (Salmonella enteritidis) | MIC50 (Moraxella catarrhalis) | MIC90 (Moraxella catarrhalis) | MIC50 (Shigella dysenteriae) | MIC90 (Haemophilus influenzae) | MIC50 (Salmonella typhimurium)

C[C@H]1COc2c(N3CCN(C)CC3)c(F)cc3c(=O)c(C(=O)O)cn1c23.C[C@H]1COc2c(N3CCN(C)CC3)c(F)cc3c(=O)c(C(=O)O)cn1c23.O [LEVOFLOXACIN]
2 µg/mL: MIC90 (Hoylesella oralis) | MIC90 [2] | MIC50 [5] | MIC90 [5] | MIC90 (Streptococcus pyogenes) | MIC90 (Proteus mirabilis) | MIC90 (Prevotella corporis) | MIC90 (Prevotella buccae) | MIC90 (Klebsiella oxytoca)
0.25 µg/mL: MIC50 (Staphylococcus aureus [7]) | MIC90 (Staphylococcus aureus [7]) | MIC (Actinomyces sp.) | MIC [8] | MIC50 (Alloiococcus otitis) | MIC90 (Alloiococcus otitis) | MIC50 [15]
0.125 µg/mL: MIC50 (Proteus mirabilis) | MIC50 (Morganella morganii) | MIC [12] | MIC50 (Serratia marcescens) | MIC50 (Acinetobacter sp.)
0.03 µg/mL: MIC50 (Salmonella enteritidis) | MIC [6] | MIC50 (Moraxella catarrhalis) | MIC50 (Citrobacter koseri) | MIC50 (Shigella dysenteriae) | MIC (Fusobacterium sp.) | MIC50 (Salmonella typhimurium)
16 µg/mL: MIC90 (Morganella morganii) | MIC50 (Streptococcus pneumoniae [9]) | MIC90 (Streptococcus pneumoniae [9]) | MIC (Staphylococcus aureus [14]) | MIC90 (Acinetobacter sp.)
32 µg/mL: MIC90 [1] | MIC90 (Bacteroides fragilis) | MIC90 (Corynebacterium sp.) | MIC90 (Klebsiella pneumoniae [13]) | MIC90 (Bacteroides ovatus) | MIC90 [15]
0.008 µg/mL: MIC50 (Neisseria meningitidis) | MIC90 (Neisseria meningitidis) | MIC50 (Haemophilus influenzae) | MIC50 (Legionella pneumophila)
0.015 µg/mL: MIC90 (Haemophilus influenzae) | MIC90 (Legionella pneumophila)
8 µg/mL: MIC50 [1] | MIC50 [3] | MIC50 (Staphylococcus aureus [11]) | MIC90 (Staphylococcus aureus [11]) | MIC50 (Bacteroides ovatus)
4 µg/mL: MIC50 (Bacteroides fragilis) | MIC90 (Serratia marcescens)
1 µg/mL: MIC50 (Hoylesella oralis) | MIC50 [2] | MIC50 (Streptococcus pneumoniae [4]) | MIC90 (Streptococcus pneumoniae [4]) | MIC50 (Streptococcus agalactiae) | MIC90 (Streptococcus agalactiae) | MIC50 (Streptococcus mitis) | MIC90 (Streptococcus mitis) | MIC50 (Streptococcus salivarius) | MIC90 (Streptococcus salivarius) | MIC50 (Pseudomonas aeruginosa) | MIC50 (Prevotella corporis) | MIC50 (Prevotella buccae) | MIC90 (Streptococcus pneumoniae [16]) | MIC50 (Listeria monocytogenes) | MIC90 (Listeria monocytogenes)
0.06 µg/mL: MIC90 (Salmonella enteritidis) | MIC90 (Moraxella catarrhalis) | MIC90 (Citrobacter koseri) | MIC90 (Shigella dysenteriae) | MIC50 (Klebsiella pneumoniae [10]) | MIC50 (Klebsiella oxytoca) | MIC90 (Salmonella typhimurium)
64 µg/mL: MIC50 (Enterococcus faecium) | MIC90 (Enterococcus faecium) | MIC90 [3] | MIC90 (Pseudomonas aeruginosa)
0.5 µg/mL: MIC50 (Streptococcus pyogenes) | MIC50 (Corynebacterium sp.) | MIC90 (Klebsiella pneumoniae [10]) | MIC50 (Klebsiella pneumoniae [13]) | MIC50 (Streptococcus pneumoniae [16]) | MIC50 (Clostridioides difficile) | MIC90 (Clostridioides difficile)
